Source: ChEMBL document CHEMBL4190188, “Neuroprotective Activity of Cerebrosides from Typhonium giganteum by Regulating Caspase-3 and Bax/Bcl-2 Signaling Pathways in PC12 Cells” (J Nat Prod, 2017)
pEC50: −log10 of the molar value. Activity calls are given as the source filed them. No cut-off for these calls is given here.

Key:
PC-12 [1] = assay: Cytotoxicity against rat PC12 cells assessed as decrease in cell viability at 20 uM after 24 hrs by MTT assay; type: cell-based; settings: pc-12, 24 h
Outline: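 PC12 cells grown in DMEM with 10% FBS at 37 °C and 5% CO2, seeded at 10 000 cells/well and cultured 24 h. Compound added at 20 μM without glutamate (DMSO stock at 1000× final). Then MTT (5 mg/mL stock) added for 4 h at 37 °C, formazan dissolved in DMSO, and A570 read. Viability given as % of untreated control.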

PC-12 [2] = assay: cells; settings: Rattus norvegicus, PC-12, 24 h
PC-12 [3] = assay: Neuroprotective activity against 12.5 mM glutamate-induced toxicity in rat PC12 cells assessed as cell viability at 10 uM after 24 hrs by MTT assay; type: functional, cell-based
Outline: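 Concentration-response run in PC12 cells co-exposed 24 h to 12.5 mM glutamate and compound at 0.1, 1, 5, 10, 15 or 20 μM. Viability by MTT (4 h at 37 °C, formazan in DMSO, A570), relative to untreated control; mean ± SD, n = 6.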

PC-12 [4] = assay: Neuroprotective activity against 12.5 mM glutamate-induced apoptosis in rat PC12 cells assessed as late apoptotic cells at 1 uM after 24 hrs by Annexin V-FITC/propidium iodide staining based flow cytometry (reference value: 45.53%); type: functional
PC-12 [5] = assay: Induction of apoptosis in rat PC12 cells assessed as late apoptotic cells at 10 uM after 24 hrs by Annexin V-FITC/propidium iodide staining based flow cytometry (reference value: 45.53%); type: cell-based; settings: pc-12, 24 h
PC-12 [6] = assay: Neuroprotective activity against 12.5 mM glutamate-induced apoptosis in rat PC12 cells assessed as early apoptotic cells at 1 uM after 24 hrs by Annexin V-FITC/propidium iodide staining based flow cytometry (reference value: 1.04%); type: functional
PC-12 [7] = assay: Induction of apoptosis in rat PC12 cells assessed as early apoptotic cells at 10 uM after 24 hrs by Annexin V-FITC/propidium iodide staining based flow cytometry (reference value: 1.04%); type: cell-based; settings: pc-12, 24 h
PC-12 [8] = assay: Neuroprotective activity against 12.5 mM glutamate-induced apoptosis in rat PC12 cells assessed as early apoptotic cells at 0.1 uM after 24 hrs by Annexin V-FITC/propidium iodide staining based flow cytometry (reference value: 1.04%); type: functional
PC-12 [9] = assay: Neuroprotective activity against 12.5 mM glutamate-induced apoptosis in rat PC12 cells assessed as increase in Bcl-2 level at 0.1 to 10 uM after 24 hrs by chemiluminescence based Western blot analysis; type: functional, cell-based
Outline: (§1)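 PC12 cells exposed 24 h to compound at 0.1, 1 or 10 μM, with or without 12.5 mM glutamate. Protein extracted in lysis buffer and quantified by BCA. Equal amounts run on 12% SDS-PAGE, blotted to nitrocellulose, blocked in 5% nonfat milk, then primary antibodies overnight at 4 °C and HRP secondaries. Cytochrome c measured in the cytosolic fraction. Mean ± SD, n = 3.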

PC-12 [10] = assay: Neuroprotective activity against 12.5 mM glutamate-induced apoptosis in rat PC12 cells assessed as late apoptotic cells at 10 uM after 24 hrs by Annexin V-FITC/propidium iodide staining based flow cytometry (reference value: 45.53%); type: functional
PC-12 [11] = assay: Neuroprotective activity against 12.5 mM glutamate-induced apoptosis in rat PC12 cells assessed as decrease in Bax level at 0.1 to 10 uM after 24 hrs by chemiluminescence based Western blot analysis; type: functional, cell-based; outline: as §1
PC-12 [12] = assay: Neuroprotective activity against 12.5 mM glutamate-induced apoptosis in rat PC12 cells assessed as early apoptotic cells at 10 uM after 24 hrs by Annexin V-FITC/propidium iodide staining based flow cytometry (reference value: 1.04%); type: functional
PC-12 [13] = assay: Neuroprotective activity against 12.5 mM glutamate-induced apoptosis in rat PC12 cells assessed as decrease in caspase 3 level after 24 hrs by chemiluminescence based Western blot analysis; type: functional, cell-based; outline: as §1
PC-12 [14] = assay: Neuroprotective activity against 12.5 mM glutamate-induced apoptosis in rat PC12 cells assessed as decrease in cytochrome c level at 0.1 to 10 uM after 24 hrs by chemiluminescence based Western blot analysis; type: functional, cell-based; outline: as §1
PC-12 [15] = assay: Neuroprotective activity against 12.5 mM glutamate-induced apoptosis in rat PC12 cells assessed as decrease in caspase 9 level after 24 hrs by chemiluminescence based Western blot analysis; type: functional, cell-based; outline: as §1
PC-12 [16] = assay: Neuroprotective activity against 12.5 mM glutamate-induced toxicity in rat PC12 cells assessed as cell viability at 0.1 uM after 24 hrs by MTT assay
PC-12 [17] = assay: Neuroprotective activity against 12.5 mM glutamate-induced apoptosis in rat PC12 cells assessed as late apoptotic cells at 0.1 uM after 24 hrs by Annexin V-FITC/propidium iodide staining based flow cytometry (reference value: 45.53%); type: functional

| Structure (SMILES) | Activity (PC-12 [1]) | pEC50 (PC-12 [2]) | Activity (PC-12 [3]) | other results |
| --- | --- | --- | --- | --- |
| CCCCCCCCC/C=C/CC/C=C/[C@@H](O)[C@H](CO[C@@H]1O[C@H](CO)[C@@H](O)[C@H](O)[C@H]1O)NC(=O)[C@H](O)CCCCCCCCCCCCCCCC | Non-Toxic | 4.65 | Active | – |
| CCCCCCCCC/C=C/CC/C=C/[C@@H](O)[C@H](CO[C@@H]1O[C@H](CO)[C@@H](O)[C@H](O)[C@H]1O)NC(=O)[C@H](O)CCCCCCCCCCCCCCCCCC | Non-Toxic | 4.91 | Active | – |
| CCCCCCCCC/C=C/CC/C=C/[C@@H](O)[C@H](CO[C@@H]1O[C@H](CO)[C@@H](O)[C@H](O)[C@H]1O)NC(=O)[C@H](O)CCCCCCCCCCCCCCCCCCCCCC | Non-Toxic | 5.57 | Active | – |
| CCCCCCCCC/C=C\CC/C=C/[C@@H](O)[C@H](CO[C@@H]1O[C@H](CO)[C@@H](O)[C@H](O)[C@H]1O)NC(=O)[C@H](O)CCCCCCCCCCCCCCCCCC | Non-Toxic | 4.92 | Active | – |
| CCCCCCCCC/C=C\CCC[C@@H](O)[C@@H](O)[C@H](CO[C@@H]1O[C@H](CO)[C@@H](O)[C@H](O)[C@H]1O)NC(=O)[C@H](O)CCCCCCCCCCCCCCCCCCCC | Non-Toxic | 5.18 | Active | – |
| CCCCCCCCC/C=C/CC/C=C/[C@@H](O)[C@H](CO[C@@H]1O[C@H](CO)[C@@H](O)[C@H](O)[C@H]1O)NC(=O)[C@H](O)CCCCCCCCCCCCCCCCCCCC | Non-Toxic | 5.16 | Active | – |
| CCCCCCCCC/C=C/CC/C=C/[C@@H](O)[C@H](CO[C@@H]1O[C@H](CO)[C@@H](O)[C@H](O)[C@H]1O)NC(=O)[C@H](O)CCCCCCCCCCCCCC | Non-Toxic | 4.53 | Active | – |
| CCCCCCCCC/C=C\CC/C=C/[C@@H](O)[C@H](CO[C@@H]1O[C@H](CO)[C@@H](O)[C@H](O)[C@H]1O)NC(=O)[C@H](O)CCCCCCCCCCCCCCCCCCCC | Non-Toxic | 5.19 | Active | – |
| CCCCCCCCC/C=C\CC/C=C/[C@@H](O)[C@H](CO[C@@H]1O[C@H](CO)[C@@H](O)[C@H](O)[C@H]1O)NC(=O)[C@H](O)CCCCCCCCCCCCCCCCCCC | Non-Toxic | 5.05 | Active | – |
| CCCCCCCCC/C=C\CC/C=C/[C@@H](O)[C@H](CO[C@@H]1O[C@H](CO)[C@@H](O)[C@H](O)[C@H]1O)NC(=O)[C@H](O)CCCCCCCCCCCCCC | Non-Toxic | 4.57 | Active | – |
| CCCCCCCCC/C=C\CC/C=C/[C@@H](O)[C@H](CO[C@@H]1O[C@H](CO)[C@@H](O)[C@H](O)[C@H]1O)NC(=O)[C@H](O)CCCCCCCCCCCCCCCCCCCCCC | Non-Toxic | 5.60 | Active | Activity (PC-12 [4]): 22.38%; Activity (PC-12 [5]): 1.49%; Activity (PC-12 [6]): 1.2%; Activity (PC-12 [7]): 0.62%; Activity (PC-12 [8]): 1.79%; Activity (PC-12 [9]): Active; Activity (PC-12 [10]): 2.11%; Activity (PC-12 [11]): Active; Activity (PC-12 [12]): 1.02%; Activity (PC-12 [13]): Dose-dependent effect; Activity (PC-12 [14]): Active; Activity (PC-12 [15]): Dose-dependent effect; Activity (PC-12 [16]): Active; Activity (PC-12 [17]): 30.63% |
| CCCCCCCCC/C=C/CC/C=C/[C@@H](O)[C@H](CO[C@@H]1O[C@H](CO)[C@@H](O)[C@H](O)[C@H]1O)NC(=O)[C@H](O)CCCCCCCCCCCCCCCCCCC | Non-Toxic | 5.06 | Active | – |
| CC1=NN(c2ccccc2)C(=O)C1 [EDARAVONE] | – | 5.04 | – | – |
| CCCCCCCCC/C=C\CC/C=C/[C@@H](O)[C@H](CO[C@@H]1O[C@H](CO)[C@@H](O)[C@H](O)[C@H]1O)NC(=O)[C@H](O)CCCCCCCCCCCCCCCC | Non-Toxic | 4.70 | Active | – |
